Laboratory results: ChEMBL document CHEMBL1132381, “Pyrrolidine-3-carboxylic acids as endothelin antagonists. 4. Side chain conformational restriction leads to ET(B) selectivity” (J Med Chem, 1999)

tested on: CHO; assay: Antagonistic activity was measured by ET receptor mediated hydrolysis of inositol phosphates; format: functional, cell-based; conditions: Cricetulus griseus
In short: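 Inositol phosphate hydrolysis in human ETB-transfected CHO cells. Confluent cells labeled with 5 μCi/well [3H]myoinositol, then held 60 min at 37 °C in HEPES saline buffer with protease inhibitors and 10 mM LiCl. Compounds added, then 1 nM ET-1 challenge for 30 min at 37 °C. Total inositol phosphates measured; agonist activity assessed in the same run.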

Row | Compound | IC50
1 | CCOc1ccc([C@H]2[C@H](C(=O)O)[C@@H](c3ccc4c(c3)OCO4)CN2CC(=O)Nc2c(CC)cccc2CC)cc1 (stereo in doubt; 37) | 7.9 nM

tested on: Rattus norvegicus; assay: Oral bioavailability in rat; conditions: not given

Row | Compound | bioavailability
2 | CCc1cccc(CC)c1NC(=O)CN1C[C@H](c2ccc3c(c2)OCO3)[C@@H](C(=O)O)[C@@H]1c1ccc(OCCOC)cc1 (stereo in doubt; 39) [listing 1 of 2 here] | 9%

target: T1, Endothelin-1 receptor (Homo sapiens, UniProt P25101); assay: Binding affinity towards human Endothelin A receptor (hET -A); conditions: not given
T1 sequence (P25101 whole entry): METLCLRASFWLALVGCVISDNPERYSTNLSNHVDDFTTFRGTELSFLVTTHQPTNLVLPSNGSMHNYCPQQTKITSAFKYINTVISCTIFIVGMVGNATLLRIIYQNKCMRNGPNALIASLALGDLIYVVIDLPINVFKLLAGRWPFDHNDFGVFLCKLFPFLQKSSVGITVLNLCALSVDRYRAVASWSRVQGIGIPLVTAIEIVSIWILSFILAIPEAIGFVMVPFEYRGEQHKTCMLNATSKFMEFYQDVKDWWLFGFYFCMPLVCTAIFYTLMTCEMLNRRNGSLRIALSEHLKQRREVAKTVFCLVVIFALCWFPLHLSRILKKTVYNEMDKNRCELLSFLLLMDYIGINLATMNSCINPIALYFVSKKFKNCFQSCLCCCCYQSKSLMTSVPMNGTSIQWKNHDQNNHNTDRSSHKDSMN

Row | Compound | IC50
3 | CCc1cc(F)cc(CC)c1NC(=O)CN1C[C@H](c2ccc3c(c2)OCO3)[C@@H](C(=O)O)[C@@H]1c1ccc(OC)cc1 | 22 nM
4 | CCc1cccc(CC)c1NC(=O)CN1C[C@H](c2ccc3c(c2)OCO3)[C@@H](C(=O)O)[C@@H]1c1ccc(OC)cc1 (stereo in doubt; 19) | 45 nM
5 | CCc1cccc(OC)c1NC(=O)CN1C[C@H](c2ccc3c(c2)OCO3)[C@@H](C(=O)O)[C@@H]1c1ccc(OC)cc1 | 200 nM
6 | CCCc1cccc(CCC)c1NC(=O)CN1C[C@H](c2ccc3c(c2)OCO3)[C@@H](C(=O)O)[C@@H]1c1ccc(OC)cc1 | 12 nM
7 | COc1ccc([C@H]2[C@H](C(=O)O)[C@@H](c3ccc4c(c3)OCO4)CN2CC(=O)Nc2cc(C)ccc2C)cc1 | 33 nM
8 | CCc1cccc(CC)c1NC(=O)CN1C[C@H](c2ccc3c(c2)OCO3)[C@@H](C(=O)O)[C@@H]1c1ccc(OC(C)C)cc1 | 1500 nM
9 | COc1ccc([C@H]2[C@H](C(=O)O)[C@@H](c3ccc4c(c3)OCO4)CN2CC(=O)Nc2c(C(C)C)cccc2C(C)C)cc1 | 920 nM
10 | CCc1cc(C(=O)O)cc(CC)c1NC(=O)CN1C[C@H](c2ccc3c(c2)OCO3)[C@@H](C(=O)O)[C@@H]1c1ccc(OC)cc1 | 840 nM
11 | CCc1cccc(CC)c1N(C)C(=O)CN1C[C@H](c2ccc3c(c2)OCO3)[C@@H](C(=O)O)[C@@H]1c1ccc(OC)cc1 | 190 nM
12 | COc1ccc([C@H]2[C@H](C(=O)O)[C@@H](c3ccc4c(c3)OCO4)CN2CC(=O)Nc2ccc(C)c(C)c2)cc1 | 50 nM
13 | CCc1cccc(CC)c1NC(=O)CN1C[C@H](c2ccc3c(c2)OCO3)[C@@H](C(=O)O)[C@@H]1c1ccc(OCCOC)cc1 (stereo in doubt; 39) [listing 2 of 2 here] | 3700 nM
14 | COc1ccc([C@H]2[C@H](C(=O)O)[C@@H](c3ccc4c(c3)OCO4)CN2CC(=O)Nc2cccc(C)c2C)cc1 | 16 nM
15 | COc1ccc([C@H]2[C@H](C(=O)O)[C@@H](c3ccc4c(c3)OCO4)CN2CC(=O)Nc2c(C)cccc2C(C)C)cc1 | 100 nM
16 | COc1ccc([C@H]2[C@H](C(=O)O)[C@@H](c3ccc4c(c3)OCO4)CN2CC(=O)Nc2c(OC)cccc2OC)cc1 | 16 nM
17 | COc1ccc([C@H]2[C@H](C(=O)O)[C@@H](c3ccc4c(c3)OCO4)CN2CC(=O)Nc2cc(C)cc(C)c2)cc1 | 160 nM
18 | CCOc1ccc([C@H]2[C@H](C(=O)O)[C@@H](c3ccc4c(c3)OCO4)CN2CC(=O)Nc2c(CC)cccc2CC)cc1 (stereo in doubt; 37) | 340 nM

target: Endothelin receptor, ET-A/ET-B (Homo sapiens) (UniProt P24530+P25101); assay: Ratio of binding affinity towards hETA to hETB; format: protein assay; conditions: not given
In short: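 Ratio of IC50 values from two CHO membrane binding assays. Both run 3 h at 25 °C over 11 concentrations, 10^-10 to 10^-5 M, in duplicate, with at least 2 determinations each.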

Row | Compound | Ratio
19 | CCc1cc(F)cc(CC)c1NC(=O)CN1C[C@H](c2ccc3c(c2)OCO3)[C@@H](C(=O)O)[C@@H]1c1ccc(OC)cc1 | 24
20 | CCc1cccc(OC)c1NC(=O)CN1C[C@H](c2ccc3c(c2)OCO3)[C@@H](C(=O)O)[C@@H]1c1ccc(OC)cc1 | 34
21 | CCCc1cccc(CCC)c1NC(=O)CN1C[C@H](c2ccc3c(c2)OCO3)[C@@H](C(=O)O)[C@@H]1c1ccc(OC)cc1 | 0.03
22 | COc1ccc([C@H]2[C@H](C(=O)O)[C@@H](c3ccc4c(c3)OCO4)CN2CC(=O)Nc2cc(C)ccc2C)cc1 | 0.4
23 | CCc1cccc(CC)c1NC(=O)CN1C[C@H](c2ccc3c(c2)OCO3)[C@@H](C(=O)O)[C@@H]1c1ccc(OC(C)C)cc1 | 220
24 | COc1ccc([C@H]2[C@H](C(=O)O)[C@@H](c3ccc4c(c3)OCO4)CN2CC(=O)Nc2c(C(C)C)cccc2C(C)C)cc1 | 35
25 | CCc1cc(C(=O)O)cc(CC)c1NC(=O)CN1C[C@H](c2ccc3c(c2)OCO3)[C@@H](C(=O)O)[C@@H]1c1ccc(OC)cc1 | 19
26 | CCc1cccc(CC)c1N(C)C(=O)CN1C[C@H](c2ccc3c(c2)OCO3)[C@@H](C(=O)O)[C@@H]1c1ccc(OC)cc1 | 0.3
27 | CCc1cccc(CC)c1NC(=O)CN1C[C@H](c2ccc3c(c2)OCO3)[C@@H](C(=O)O)[C@@H]1c1ccc(OCCOC)cc1 (stereo in doubt; 39) [listing 1 of 2 here] | 4400
28 | COc1ccc([C@H]2[C@H](C(=O)O)[C@@H](c3ccc4c(c3)OCO4)CN2CC(=O)Nc2ccc(C)c(C)c2)cc1 | 0.06
29 | COc1ccc([C@H]2[C@H](C(=O)O)[C@@H](c3ccc4c(c3)OCO4)CN2CC(=O)Nc2cccc(C)c2C)cc1 | 0.2
30 | COc1ccc([C@H]2[C@H](C(=O)O)[C@@H](c3ccc4c(c3)OCO4)CN2CC(=O)Nc2c(C)cccc2C(C)C)cc1 | 5
31 | COc1ccc([C@H]2[C@H](C(=O)O)[C@@H](c3ccc4c(c3)OCO4)CN2CC(=O)Nc2c(OC)cccc2OC)cc1 | 0.3
32 | COc1ccc([C@H]2[C@H](C(=O)O)[C@@H](c3ccc4c(c3)OCO4)CN2CC(=O)Nc2cc(C)cc(C)c2)cc1 | 0.06

target: T2, Endothelin receptor type B (Homo sapiens, UniProt P24530); assay: Binding affinity towards human Endothelin B receptor (hET -B); conditions: not given
T2 sequence (P24530 whole entry): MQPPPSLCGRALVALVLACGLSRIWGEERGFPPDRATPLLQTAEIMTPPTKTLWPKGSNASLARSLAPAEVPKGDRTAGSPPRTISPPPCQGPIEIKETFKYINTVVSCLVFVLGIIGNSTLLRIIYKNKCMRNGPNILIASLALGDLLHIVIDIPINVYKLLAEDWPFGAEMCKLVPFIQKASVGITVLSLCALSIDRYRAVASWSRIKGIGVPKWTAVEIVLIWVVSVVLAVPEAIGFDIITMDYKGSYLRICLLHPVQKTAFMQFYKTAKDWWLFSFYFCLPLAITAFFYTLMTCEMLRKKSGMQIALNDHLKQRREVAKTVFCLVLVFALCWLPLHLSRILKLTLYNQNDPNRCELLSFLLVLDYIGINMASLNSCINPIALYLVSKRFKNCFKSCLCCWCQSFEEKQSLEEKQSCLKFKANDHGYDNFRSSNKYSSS

Row | Compound | IC50
33 | CCc1cc(F)cc(CC)c1NC(=O)CN1C[C@H](c2ccc3c(c2)OCO3)[C@@H](C(=O)O)[C@@H]1c1ccc(OC)cc1 | 0.8 nM
34 | CCc1cccc(CC)c1NC(=O)CN1C[C@H](c2ccc3c(c2)OCO3)[C@@H](C(=O)O)[C@@H]1c1ccc(OC)cc1 (stereo in doubt; 19) | 1.4 nM
35 | CCc1cccc(OC)c1NC(=O)CN1C[C@H](c2ccc3c(c2)OCO3)[C@@H](C(=O)O)[C@@H]1c1ccc(OC)cc1 | 5.8 nM
36 | CCCc1cccc(CCC)c1NC(=O)CN1C[C@H](c2ccc3c(c2)OCO3)[C@@H](C(=O)O)[C@@H]1c1ccc(OC)cc1 | 460 nM
37 | COc1ccc([C@H]2[C@H](C(=O)O)[C@@H](c3ccc4c(c3)OCO4)CN2CC(=O)Nc2cc(C)ccc2C)cc1 | 82 nM
38 | CCc1cccc(CC)c1NC(=O)CN1C[C@H](c2ccc3c(c2)OCO3)[C@@H](C(=O)O)[C@@H]1c1ccc(OC(C)C)cc1 | 6.9 nM
39 | COc1ccc([C@H]2[C@H](C(=O)O)[C@@H](c3ccc4c(c3)OCO4)CN2CC(=O)Nc2c(C(C)C)cccc2C(C)C)cc1 | 26 nM
40 | CCc1cc(C(=O)O)cc(CC)c1NC(=O)CN1C[C@H](c2ccc3c(c2)OCO3)[C@@H](C(=O)O)[C@@H]1c1ccc(OC)cc1 | 44 nM
41 | CCc1cccc(CC)c1N(C)C(=O)CN1C[C@H](c2ccc3c(c2)OCO3)[C@@H](C(=O)O)[C@@H]1c1ccc(OC)cc1 | 600 nM
42 | COc1ccc([C@H]2[C@H](C(=O)O)[C@@H](c3ccc4c(c3)OCO4)CN2CC(=O)Nc2ccc(C)c(C)c2)cc1 | 830 nM
43 | CCc1cccc(CC)c1NC(=O)CN1C[C@H](c2ccc3c(c2)OCO3)[C@@H](C(=O)O)[C@@H]1c1ccc(OCCOC)cc1 (stereo in doubt; 39) [listing 2 of 2 here] | 0.85 nM
44 | COc1ccc([C@H]2[C@H](C(=O)O)[C@@H](c3ccc4c(c3)OCO4)CN2CC(=O)Nc2cccc(C)c2C)cc1 | 81 nM
45 | COc1ccc([C@H]2[C@H](C(=O)O)[C@@H](c3ccc4c(c3)OCO4)CN2CC(=O)Nc2c(C)cccc2C(C)C)cc1 | 20 nM
46 | COc1ccc([C@H]2[C@H](C(=O)O)[C@@H](c3ccc4c(c3)OCO4)CN2CC(=O)Nc2c(OC)cccc2OC)cc1 | 57 nM
47 | COc1ccc([C@H]2[C@H](C(=O)O)[C@@H](c3ccc4c(c3)OCO4)CN2CC(=O)Nc2cc(C)cc(C)c2)cc1 | 2700 nM
48 | CCOc1ccc([C@H]2[C@H](C(=O)O)[C@@H](c3ccc4c(c3)OCO4)CN2CC(=O)Nc2c(CC)cccc2CC)cc1 (stereo in doubt; 37) | 1.2 nM

tested on: not listed separately; assay: Compound was evaluated for area under curve when administered through oral route to rat; conditions: in vivo

Row | Compound | AUC
49 | CCc1cccc(CC)c1NC(=O)CN1C[C@H](c2ccc3c(c2)OCO3)[C@@H](C(=O)O)[C@@H]1c1ccc(OCCOC)cc1 (stereo in doubt; 39) [listing 2 of 2 here] | 650 ng·h/mL
50 | CCOc1ccc([C@H]2[C@H](C(=O)O)[C@@H](c3ccc4c(c3)OCO4)CN2CC(=O)Nc2c(CC)cccc2CC)cc1 (stereo in doubt; 37) | 3400 ng·h/mL

tested on: not listed separately; assay: Compound was evaluated for the biological half-life when administered through intravenous route; format: ADME, organism-based; conditions: in vivo

Row | Compound | half-life
51 | CCc1cccc(CC)c1NC(=O)CN1C[C@H](c2ccc3c(c2)OCO3)[C@@H](C(=O)O)[C@@H]1c1ccc(OCCOC)cc1 (stereo in doubt; 39) [listing 2 of 2 here] | 2.6 h
52 | CCOc1ccc([C@H]2[C@H](C(=O)O)[C@@H](c3ccc4c(c3)OCO4)CN2CC(=O)Nc2c(CC)cccc2CC)cc1 (stereo in doubt; 37) | 3.1 h

tested on: not listed separately; assay: Oral bioavailability in rat; conditions: in vivo

Row | Compound | bioavailability
53 | CCOc1ccc([C@H]2[C@H](C(=O)O)[C@@H](c3ccc4c(c3)OCO4)CN2CC(=O)Nc2c(CC)cccc2CC)cc1 (stereo in doubt; 37) | 37%
